From ChEMBL document CHEMBL1649200, “Concurrent titration and determination of antibiotic resistance in ureaplasma species with identification of novel point mutations in genes associated with resistance” (2009)
Converted amounts (≈) assume the structure as drawn.

Columns and labels:
Format in all cases: functional
Ureaplasma urealyticum [1] = experiment: Antimicrobial activity against Ureaplasma urealyticum isolate HPA3 after 48 hrs by modified broth microdilution technique; settings: isolate HPA3, 48 h
Procedure, shortened: (§1)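 Full-plate broth microdilution in ureaplasma selective medium (10% porcine serum, urea, phenol red, starting pH 6.65). A doubling-dilution antibiotic gradient from 64 to 0.0625 mg/liter is run, with an antibiotic-free column. An overnight culture of unknown CCU is added 1:10, then titrated 10-fold at right angles. Plates are sealed and held 48 h at 37°C. The MIC is the lowest concentration preventing colour change, read at 10⁴ CCU relative to the antibiotic-free control.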

Ureaplasma urealyticum [2] = experiment: Antimicrobial activity against Ureaplasma urealyticum isolate HPA6 after 48 hrs by modified broth microdilution technique; settings: isolate HPA6, 48 h; procedure, shortened: as §1
Ureaplasma urealyticum [3] = experiment: Antimicrobial activity against Ureaplasma urealyticum isolate HPA12 after 48 hrs by modified broth microdilution technique; settings: isolate HPA12, 48 h; procedure, shortened: as §1
Ureaplasma urealyticum [4] = experiment: Antimicrobial activity against Ureaplasma urealyticum isolate HPA17 after 48 hrs by modified broth microdilution technique; settings: isolate HPA17, 48 h; procedure, shortened: as §1
Ureaplasma parvum [5] = experiment: Antimicrobial activity against Ureaplasma parvum SV1 isolate HPA18 after 48 hrs by modified broth microdilution technique; settings: SV1 isolate HPA18, 48 h; procedure, shortened: as §1
Ureaplasma urealyticum [6] = experiment: Antimicrobial activity against Ureaplasma urealyticum isolate HPA20 after 48 hrs by modified broth microdilution technique; settings: isolate HPA20, 48 h; procedure, shortened: as §1
Ureaplasma parvum [7] = experiment: Antimicrobial activity against Ureaplasma parvum SV6 isolate HPA23 after 48 hrs by modified broth microdilution technique; settings: SV6 isolate HPA23, 48 h; procedure, shortened: as §1
Ureaplasma parvum [8] = experiment: Antimicrobial activity against Ureaplasma parvum SV14 isolate HPA32 after 48 hrs by modified broth microdilution technique; settings: SV14 isolate HPA32, 48 h; procedure, shortened: as §1
Ureaplasma parvum [9] = experiment: Antimicrobial activity against Ureaplasma parvum isolate UHWJM after 48 hrs by modified broth microdilution technique; procedure, shortened: as §1
Ureaplasma parvum [10] = experiment: Antimicrobial activity against Ureaplasma parvum SV1 isolate UHWO10 after 48 hrs by modified broth microdilution technique; settings: SV1 isolate UHWO10, 48 h; procedure, shortened: as §1
Ureaplasma parvum [11] = experiment: Antimicrobial activity against Ureaplasma parvum isolate UHWP2 after 48 hrs by modified broth microdilution technique; settings: isolate UHWP2, 48 h; procedure, shortened: as §1
Ureaplasma parvum [12] = experiment: Antimicrobial activity against Ureaplasma parvum SV1 isolate UHWQ3 after 48 hrs by modified broth microdilution technique; settings: SV1 isolate UHWQ3, 48 h; procedure, shortened: as §1
Ureaplasma parvum [13] = experiment: Antimicrobial activity against Ureaplasma parvum SV9 containing tetM gene; procedure, shortened: as §1

MIC (Ureaplasma urealyticum [1]) [µg/mL] | MIC (Ureaplasma urealyticum [2]) [µg/mL] | MIC (Ureaplasma urealyticum [3]) [µg/mL] | MIC (Ureaplasma urealyticum [4]) [µg/mL] | MIC (Ureaplasma parvum [5]) [µg/mL] | MIC (Ureaplasma urealyticum [6]) [µg/mL] | MIC (Ureaplasma parvum [7]) [µg/mL] | MIC (Ureaplasma parvum [8]) [µg/mL] | MIC (Ureaplasma parvum [9]) [µg/mL] | MIC (Ureaplasma parvum [10]) [µg/mL] | MIC (Ureaplasma parvum [11]) [µg/mL] | MIC (Ureaplasma parvum [12]) [µg/mL] | MIC (Ureaplasma parvum [13]) [µg/mL] | SMILES
0.5 (≈ 0.668 µM) | < 0.25 | < 0.25 | 0.5 (≈ 0.668 µM) | < 0.25 | < 0.25 | < 0.25 | < 0.25 | < 0.25 | 2 (≈ 2.67 µM) | < 0.25 | < 0.25 | – | CC[C@H]1OC(=O)[C@H](C)[C@@H](O[C@H]2C[C@@](C)(OC)[C@@H](O)[C@H](C)O2)[C@H](C)[C@@H](O[C@@H]2O[C@H](C)C[C@H](N(C)C)[C@H]2O)[C@](C)(O)C[C@@H](C)CN(C)[C@H](C)[C@@H](O)[C@]1(C)O [AZITHROMYCIN]
2 (≈ 4.5 µM) | 2 (≈ 4.5 µM) | 2 (≈ 4.5 µM) | 1 (≈ 2.25 µM) | 2 (≈ 4.5 µM) | 2 (≈ 4.5 µM) | 64 (≈ 144 µM) | 1 (≈ 2.25 µM) | 2 (≈ 4.5 µM) | 1 (≈ 2.25 µM) | 2 (≈ 4.5 µM) | 1 (≈ 2.25 µM) | > 64 | CN(C)[C@@H]1C(O)=C(C(N)=O)C(=O)[C@@]2(O)C(O)=C3C(=O)c4c(O)cccc4[C@@](C)(O)[C@H]3C[C@@H]12 [TETRACYCLINE]
0.5 | 0.5 | 0.5 | 0.25 | 0.25 | 0.5 | 16 | 0.25 | 0.5 | 0.25 | 0.5 | 0.25 | 64 | C[C@H]1c2cccc(O)c2C(=O)C2=C(O)[C@]3(O)C(=O)C(C(N)=O)=C(O)[C@@H](N(C)C)[C@@H]3[C@@H](O)[C@@H]21.O [DOXYCYCLINE]
< 0.125 | < 0.125 | < 0.125 | < 0.125 | < 0.125 | < 0.125 | < 0.125 | < 0.125 | < 0.125 | 4 (≈ 5.35 µM) | < 0.125 | < 0.125 | – | CC[C@H]1OC(=O)[C@H](C)[C@@H](O[C@H]2C[C@@](C)(OC)[C@@H](O)[C@H](C)O2)[C@H](C)[C@@H](O[C@@H]2O[C@H](C)C[C@H](N(C)C)[C@H]2O)[C@](C)(OC)C[C@@H](C)C(=O)[C@H](C)[C@@H](O)[C@]1(C)O [CLARITHROMYCIN]
4 (≈ 12.1 µM) | 4 (≈ 12.1 µM) | 4 (≈ 12.1 µM) | 4 (≈ 12.1 µM) | 8 (≈ 24.1 µM) | 4 (≈ 12.1 µM) | < 2 | < 2 | 4 (≈ 12.1 µM) | 4 (≈ 12.1 µM) | 4 (≈ 12.1 µM) | 4 (≈ 12.1 µM) | – | O=C(O)c1cn(C2CC2)c2cc(N3CCNCC3)c(F)cc2c1=O [CIPROFLOXACIN]
4 (≈ 5.45 µM) | 8 (≈ 10.9 µM) | 8 (≈ 10.9 µM) | 8 (≈ 10.9 µM) | 4 (≈ 5.45 µM) | 8 (≈ 10.9 µM) | 4 (≈ 5.45 µM) | 8 (≈ 10.9 µM) | 4 (≈ 5.45 µM) | > 64 | 4 (≈ 5.45 µM) | 4 (≈ 5.45 µM) | 4 (≈ 5.45 µM) | CC[C@H]1OC(=O)[C@H](C)[C@@H](O[C@H]2C[C@@](C)(OC)[C@@H](O)[C@H](C)O2)[C@H](C)[C@@H](O[C@@H]2O[C@H](C)C[C@H](N(C)C)[C@H]2O)[C@](C)(O)C[C@@H](C)C(=O)[C@H](C)[C@@H](O)[C@]1(C)O [ERYTHROMYCIN]
